Experimental data gathered from unrelated publications.
Protocols differ between the studies behind these lines.
Target: Cyclin-dependent kinase 9 (CDK9, Homo sapiens, UniProt P50750)

Structure (SMILES) | test | setting | remaining binding
Cc1nccc(COC(=O)N2C[C@@H]3[C@@H](CNC(=O)c4ccc5[nH]nnc5c4)[C@@H]3C2)n1 | cell-free assay, competition with immobilised ligand | 1 µM | 100%
O=C(NCCCN1CCOCC1)c1ccc(Nc2ncc(Cl)c(-c3ccc(Cl)s3)n2)cc1 | binding, competition with immobilised ligand | 1 µM | 56%
COc1ncc2cc3ccccc3nc2c1C#N | cell-free assay, competition with immobilised ligand | 5 µM | 91%
COc1cnc(Nc2cccc(S(N)(=O)=O)c2)nc1N1CCN(c2ccccc2)CC1 | binding, competition with immobilised ligand | 1 µM | 100%
CC1CCCN1c1nccc(-c2cnn3ncccc23)n1 (stereo not shown) | binding | 1 µM | 100%
Nc1c(C(=O)NCc2ccc(C(=O)NCCCC3CCCCC3)cc2)cnn1-c1ccccc1 | cell-free assay, competition with immobilised ligand | 0.1 µM | 100%
N#Cc1ccccc1CSc1nnc2c(n1)[nH]c1ccccc12 | binding, competition with immobilised ligand | 10 µM | 84%
CN(C)c1nccc(-c2cnn3ncccc23)n1 | binding | 1 µM | 100%
Cc1c(C(=O)O)cc(-c2ccc(C3CCNCC3)cc2)c2ccc(-c3ccc(C(F)(F)F)cc3)cc12 | binding, competition with immobilised ligand | 1 µM | 100%
CC(C)(C)c1ccc(-c2nc(CBr)nn2-c2cccc(O)c2)cc1 | cell-free assay, competition with immobilised ligand | 10 µM | 91%
N[C@@H]1CCN(c2nccc(-c3cnn4ncccc34)n2)C1 | binding | 1 µM | 100%
CCN1CCN(Cc2ccc(C(=O)Nc3ccc(C)c(Oc4ccc5c(c4)CC(=O)N5)c3)cc2C(F)(F)F)CC1 | binding, competition with immobilised ligand | 1 µM | 100%
CN(c1ccnc(CNc2nc(Nc3ccc4c(c3)CC(=O)N4)ncc2C(F)(F)F)n1)S(C)(=O)=O | cell-free assay, competition with immobilised ligand | 1 µM | 84%
O=C(c1ccc(Nc2ncc(Cl)c(-c3ccc(Cl)s3)n2)cc1)N1CCC(N2CCCC2)CC1 | binding, competition with immobilised ligand | 1 µM | 68%
COc1ccnn2ncc(-c3ccnc(N(C)C)n3)c12 | binding | 1 µM | 100%
C[C@@H](c1cccc(C#N)c1)n1cc(Cl)cc(C(N)=O)c1=N | cell-free assay, competition with immobilised ligand | 1 µM | 91%
